The values below come from ChEMBL document CHEMBL4706761, “Design and Implementation of Synthetic RNA Binders for the Inhibition of miR-21 Biogenesis” (ACS Med Chem Lett, 2021).

Some results are limits rather than exact numbers.

Assay [1] addresses microRNA 21. Put plainly: Binding affinity to 5'-FAM/3'-DAB-labeled UGUCGGGUAGCUUAUCAGACUGAUGUUGACUGUUGAAUCUCAUGGCAACACCAGUCGAUGGGCUGUCUGACA pre-miRNA-21 (unknown origin) assessed as dissociation constant incubated for overnight in presence of Saccharomyces cerevisiae tRNA by fluorescence based assay. The class given is nucleic-acid assay.
The subject of assay [2] is microRNA 21. As to the kind of experiment: Selectivity index, ratio of Kd for 5'-FAM/3'-DAB-labeled UGUCGGGUAGCUUAUCAGACUGAUGUUGACUGUUGAAUCUCAUGGCAACACCAGUCGAUGGGCUGUCUGACA pre-miRNA-21 (unknown origin) in presence of tRNA to Kd for 5'-FAM/3'-DAB-labeled UGUCGGGUAGCUUAUCAGACUGAUGUUGACUGUUGAAUCUCAUGGCAACACCAGUCGAUGGGCUGUCUGACA pre-miRNA-21 (unknown origin). In kind it is nucleic-acid assay.

The target of assay [3] is microRNA 21. As to the kind of experiment: Binding affinity to 5'-FAM/3'-DAB-labeled UGUCGGGUAGCUUAUCAGACUGAUGUUGACUGUUGAAUCUCAUGGCAACACCAGUCGAUGGGCUGUCUGACA pre-miRNA-21 (unknown origin) assessed as dissociation constant incubated for overnight by fluorescence based assay. In kind it is nucleic-acid assay.
In assay [4] the test system is microRNA 21. As to the kind of experiment: Selectivity index, ratio of Kd for 5'-FAM/3'-DAB-labeled UGUCGGGUAGCUUAUCAGACUGAUGUUGACUGUUGAAUCUCAUGGCAACACCAGUCGAUGGGCUGUCUGACA pre-miRNA-21 (unknown origin) in presence of double stranded 15-mer 5'-CGTTTTTATTTTTGC-3' DNA to Kd for 5'-FAM/3'-DAB-labeled UGUCGGGUAGCUUAUCAGACUGAUGUUGACUGUUGAAUCUCAUGGCAACACCAGUCGAUGGGCUGUCUGACA pre-miRNA-21 (unknown origin). In kind it is nucleic-acid assay.

The target in assay [5] is microRNA 21. Put plainly: Binding affinity to 5'-FAM/3'-DAB-labeled UGUCGGGUAGCUUAUCAGACUGAUGUUGACUGUUGAAUCUCAUGGCAACACCAGUCGAUGGGCUGUCUGACA pre-miRNA-21 (unknown origin) assessed as dissociation constant incubated for overnight in presence of double stranded 15-mer 5'-CGTTTTTATTTTTGC-3' DNA by fluorescence based assay. In kind it is nucleic-acid assay.
For assay [6], the target named is microRNA 21. As to the kind of experiment: Inhibition of 5'-FAM/3'-DAB-labeled UGUCGGGUAGCUUAUCAGACUGAUGUUGACUGUUGAAUCUCAUGGCAACACCAGUCGAUGGGCUGUCUGACA pre-miRNA-21 (unknown origin) biogenesis incubated for 30 mins in presence of human recombinant dicer by FRET based assay. The class given is nucleic-acid assay. The method in brief: (§1)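 FRET cleavage assay on a 72-mer pre-miR-21 carrying 5′-fluorescein and 3′-dabcyl. Substrate is processed by recombinant Dicer, E. coli RNase III or MCF7 cell lysate across a range of ligand concentrations. Cleavage raises fluorescence. IC50 from duplicates over three independent experiments.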

Assay [7] deals with microRNA 21. As to the kind of experiment: Binding affinity to 5'-FAM/3'-DAB-labeled UGUCGGGUAGCUUAUCAGACUGAUGUUGACUGUUGAAUCUCAUGGCAACACCAGUCGAUGGGCUGUCUGACA pre-miRNA-21 (unknown origin) assessed as pre-miRNA-21-compound complex formation by measuring Gibbs free energy. The class given is nucleic-acid assay. The method in brief: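 ΔG°T obtained from the fluorescence binding assay on 5′-FAM-pre-miR-21, run at several temperatures (278–308 K). Enthalpic (ΔH°) and entropic (−TΔS°) contributions are derived from these values.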

The target in assay [8] is microRNA 21. Put plainly: Inhibition of 5'-FAM/3'-DAB-labeled UGUCGGGUAGCUUAUCAGACUGAUGUUGACUGUUGAAUCUCAUGGCAACACCAGUCGAUGGGCUGUCUGACA pre-miRNA-21 (unknown origin) biogenesis preincubated for 30 mins followed by MCF7 cell lysate addition and measured after 1 hr by fluorescence based assay. The method in brief:
as §1

The target in assay [9] is microRNA 21. Put plainly: Inhibition of 5'-FAM/3'-DAB-labeled UGUCGGGUAGCUUAUCAGACUGAUGUUGACUGUUGAAUCUCAUGGCAACACCAGUCGAUGGGCUGUCUGACA pre-miRNA-21 (unknown origin) biogenesis preincubated for 30 mins followed by Escherichia coli RNase III addition and measured after 1 hr by fluorescence based assay. The class given is nucleic-acid assay. The method in brief: as §1

Broadly, the Kd is the constant that tells how readily two partners part at equilibrium. For the compound `NC[C@@H]1O[C@H](O[C@H]2[C@@H](O)[C@H](O[C@@H]3[C@@H](O)[C@H](N)C[C@H](N)[C@H]3O[C@H]3O[C@H](CN)[C@@H](O)[C@H](O)[C@H]3N)O[C@@H]2CO)[C@H](N)[C@@H](O)[C@@H]1O` [FRAMYCETIN], the dissociation constant Kd at microRNA 21 [1] amounted to 1420 nM; at microRNA 21 [3] it was 1390 nM; at microRNA 21 [5] it was 1950 nM. Also, the Ratio in the assay with microRNA 21 [2] is 1; in the assay with microRNA 21 [4] it was 1.4.

Broadly, the IC50 is the concentration that gives 50% inhibition. For the compound `CC(=O)Nc1nc(-c2cccc(NC(=O)CCC(=O)N[C@@H](Cc3cn(C[C@H]4O[C@@H](O[C@@H]5[C@@H](O)[C@H](N)C[C@H](N)[C@H]5O[C@H]5O[C@H](CN)[C@@H](O)[C@H](O)[C@H]5N)[C@H](O)[C@@H]4O[C@H]4O[C@@H](CN)[C@@H](O)[C@H](O)[C@H]4N)nn3)C(=O)N[C@@H](CCCCN)C(N)=O)c2)cs1`, the Kd worked out at 51 nM on microRNA 21 [1], 50.7 nM on microRNA 21 [3] and 95.7 nM at microRNA 21 [5]. Besides, the Ratio was found to be 1 in the assay with microRNA 21 [2] and 1.9 with microRNA 21 [4]. Moreover, the IC50 on microRNA 21 [6] is below 5000 nM. Moreover, the deltaG with microRNA 21 [7] is -9.92 kcal/mol.

Consider `NC[C@@H]1O[C@H](O[C@H]2[C@@H](O)[C@H](O[C@@H]3[C@@H](O)[C@H](N)C[C@H](N)[C@H]3O[C@H]3O[C@H](CN)[C@@H](O)[C@H](O)[C@H]3N)O[C@@H]2Cn2cc(CCC(=O)Nc3cccc(-c4csc(NC(=O)[C@@H](N)Cc5c[nH]cn5)n4)c3)nn2)[C@H](N)[C@@H](O)[C@@H]1O`, for which the figures for the Kd at microRNA 21 [1], on microRNA 21 [3] and on microRNA 21 [5] were 134 nM, 128 nM and 171 nM, respectively. Besides, the Ratio with microRNA 21 [2] was determined as 1; with microRNA 21 [4], 1.3. Also, the results for the IC50 at microRNA 21 [8], at microRNA 21 [6] and on microRNA 21 [9] were 3100 nM, below 5000 nM and 1260 nM, respectively.

As for `Cc1ccc(C(=O)Nc2nc(-c3cccc(NC(=O)CCC(=O)N[C@@H](Cc4cn(C[C@H]5O[C@@H](O[C@@H]6[C@@H](O)[C@H](N)C[C@H](N)[C@H]6O[C@H]6O[C@H](CN)[C@@H](O)[C@H](O)[C@H]6N)[C@H](O)[C@@H]5O[C@H]5O[C@@H](CN)[C@@H](O)[C@H](O)[C@H]5N)nn4)C(=O)N[C@@H](C)C(N)=O)c3)cs2)cc1`, the Kd at microRNA 21 [1] was 170 nM; on microRNA 21 [3] it was 128 nM; on microRNA 21 [5], 261 nM. Moreover, the Ratio is 1.3 with microRNA 21 [2] and 2 in the assay on microRNA 21 [4]. The IC50 at microRNA 21 [6] is below 5000 nM.

Turning to `Cc1ccc(C(=O)Nc2nc(-c3cccc(NC(=O)CCC(=O)N[C@@H](Cc4cn(C[C@H]5O[C@@H](O[C@@H]6[C@@H](O)[C@H](N)C[C@H](N)[C@H]6O[C@H]6O[C@H](CN)[C@@H](O)[C@H](O)[C@H]6N)[C@H](O)[C@@H]5O[C@H]5O[C@@H](CN)[C@@H](O)[C@H](O)[C@H]5N)nn4)C(=O)N[C@@H](Cc4c[nH]cn4)C(N)=O)c3)cs2)cc1`, the Kd on microRNA 21 [1] was 168 nM; at microRNA 21 [3], 162 nM; at microRNA 21 [5], 274 nM. The Ratio in the assay with microRNA 21 [2] amounted to 1; in the assay with microRNA 21 [4], 1.7. The IC50 on microRNA 21 [6] was below 5000 nM.

Take `Cc1ccc(C(=O)Nc2nc(-c3cccc(NC(=O)CCC(=O)N[C@@H](Cc4cn(C[C@H]5O[C@@H](O[C@@H]6[C@@H](O)[C@H](N)C[C@H](N)[C@H]6O[C@H]6O[C@H](CN)[C@@H](O)[C@H](O)[C@H]6N)[C@H](O)[C@@H]5O[C@H]5O[C@@H](CN)[C@@H](O)[C@H](O)[C@H]5N)nn4)C(=O)N[C@@H](CCCCN)C(N)=O)c3)cs2)cc1`: the equilibrium dissociation constant (Kd) amounted to 405 nM at microRNA 21 [1], 348 nM on microRNA 21 [3] and 877 nM at microRNA 21 [5]. Further, the Ratio with microRNA 21 [2] was determined as 1.2; in the assay on microRNA 21 [4], 2.5.

Turning to `CC(=O)Nc1nc(-c2cccc(NC(=O)CCC(=O)N[C@@H](Cc3cn(C[C@H]4O[C@@H](O[C@@H]5[C@@H](O)[C@H](N)C[C@H](N)[C@H]5O[C@H]5O[C@H](CN)[C@@H](O)[C@H](O)[C@H]5N)[C@H](O)[C@@H]4O[C@H]4O[C@@H](CN)[C@@H](O)[C@H](O)[C@H]4N)nn3)C(=O)N[C@@H](C)C(N)=O)c2)cs1`, the figures for the Kd on microRNA 21 [1], at microRNA 21 [3] and on microRNA 21 [5] were 151 nM, 133 nM and 187 nM, respectively. Further, the Ratio in the assay with microRNA 21 [2] is 1.1; in the assay on microRNA 21 [4], 1.4.

For `CC(=O)Nc1nc(-c2cccc(NC(=O)CCC(=O)N[C@@H](Cc3cn(C[C@H]4O[C@@H](O[C@@H]5[C@@H](O)[C@H](N)C[C@H](N)[C@H]5O[C@H]5O[C@H](CN)[C@@H](O)[C@H](O)[C@H]5N)[C@H](O)[C@@H]4O[C@H]4O[C@@H](CN)[C@@H](O)[C@H](O)[C@H]4N)nn3)C(=O)N[C@@H](Cc3c[nH]cn3)C(N)=O)c2)cs1`, the Kd at microRNA 21 [1] was 50.4 nM; on microRNA 21 [3], 50.3 nM; at microRNA 21 [5], 80.9 nM. Further, the Ratio with microRNA 21 [2] turned out to be 1; in the assay on microRNA 21 [4] it was 1.6. Further, on microRNA 21 [6], the IC50 is below 5000 nM. Further, the deltaG with microRNA 21 [7] was -9.92 kcal/mol.

Take `C[C@H](NC(=O)[C@H](Cc1cn(C[C@H]2O[C@@H](O[C@@H]3[C@@H](O)[C@H](N)C[C@H](N)[C@H]3O[C@H]3O[C@H](CN)[C@@H](O)[C@H](O)[C@H]3N)[C@H](O)[C@@H]2O[C@H]2O[C@@H](CN)[C@@H](O)[C@H](O)[C@H]2N)nn1)NC(=O)CCC(=O)NCCn1ccc(=O)[nH]c1=O)C(N)=O`: the Kd was found to be 807 nM at microRNA 21 [1], 641 nM on microRNA 21 [3] and 1460 nM at microRNA 21 [5]. The Ratio with microRNA 21 [2] is 1.3; with microRNA 21 [4] it was 2.3.
